Calls of active or inactive are those of the source.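 How the source made its calls, unless noted: active means a full or partial loss of lipid-probe fluorescence in the fish gall bladder, intestine or both, judged by eye; inactive means no fluorescence loss, or compound toxic to the fish.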

Consider seven molecules from PubChem BioAssay.

Assay [1] in a line: inhibitors of TNFa-induced NFkB p65 translocation, primary screen, imaging, HUVEC, MLSMR starter and 10KST1 sets (AID 438;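 active means inhibition above 20% together with a positive visual image hit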;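 further: compound added about 3h40 before a 20 min TNFalpha stimulation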;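 on inhibition: signal is the nuclear over cytoplasmic p65 intensity ratio per well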). Particulars: HUVEC TNFa-induced p65 nuclear translocation; cell count: measured here: nuclei count (cytotoxicity indicator), at 2.08 µM; inhibition: at 2 µM, stronger effect = higher value, 0% TNFa-plus-vehicle, 100% no-TNFa wells.
A short description of assay [2]: inhibitors of E-selectin induction by TNFa, primary screen, imaging, HUVEC, immunofluorescence, MLSMR starter and 10KST1 sets (AID 487;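 active means visually confirmed hit in the image check and inhibition above 20%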;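 on inhibition: signal is fraction of cell area covered by stained E-selectin grains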;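 on nuclei count: 100% = median nuclei count of all wells on the same plate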). Particulars: HUVEC TNFalpha-induced E-selectin immunofluorescence imaging, at 2 µM; inhibition: stronger effect = higher value; nuclei count: measured here: cell number, toxicity.
A short description of assay [3]: DUSP6 inhibitors restoring Erk phosphorylation by chemical complementation, primary imaging in DUSP6-transfected HeLa (AID 609;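 active means compounds giving at least 50% inhibition in the cell-based MKP-3 phosphatase rescue imaging test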;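 on inhibition: phospho-Erk level distribution per well compared with pooled transfected vehicle control wells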). Particulars: HeLa MKP-3 transfected, phospho-Erk imaging KS statistic, at 10 µM, cells stimulated with TPA for 15 min.
Assay [4] addresses Dual specificity protein phosphatase 6 (Homo sapiens) (UniProt Q16828). Described as above. The note with it: HeLa MKP-3 transfected, phospho-Erk imaging KS statistic; at 10 µM; stronger effect = higher value; cells stimulated with TPA for 15 min.
The target of assay [5] is Voltage-gated potassium channel subunit beta-2 (Rattus norvegicus) (UniProt P62483). The assay can be described thus: KvBeta enzyme negative modulators, primary screen, biochemical, NADPH fluorescence (AID 622;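 active means fluorescence slope higher than the sample average by over 3 SD, cut at about -0.22 in these data, passing the limit was not always enough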;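 further: slope of raw intensity against log time taken from 70 to 1610 s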). Particulars: recombinant KvBeta, 4-cyanobenzaldehyde reduction, at 10 µM, stronger effect = higher value.
Sequence of Voltage-gated potassium channel subunit beta-2 (Rattus norvegicus) (P62483 whole entry, looked up): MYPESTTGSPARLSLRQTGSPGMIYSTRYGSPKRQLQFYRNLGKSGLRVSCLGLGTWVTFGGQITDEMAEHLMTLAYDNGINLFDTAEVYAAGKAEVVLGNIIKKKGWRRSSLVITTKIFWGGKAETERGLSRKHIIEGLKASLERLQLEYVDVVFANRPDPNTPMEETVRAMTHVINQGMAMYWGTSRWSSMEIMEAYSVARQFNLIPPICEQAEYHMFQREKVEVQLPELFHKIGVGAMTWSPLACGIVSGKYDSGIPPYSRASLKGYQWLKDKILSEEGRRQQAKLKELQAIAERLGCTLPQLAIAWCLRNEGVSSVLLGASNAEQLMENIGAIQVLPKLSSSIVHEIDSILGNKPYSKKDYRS
Assay [6] shares this target. The assay can be described thus: KvBeta positive modulators, primary screen, biochemical, NADPH fluorescence (AID 623;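 active means NADPH fluorescence slope more negative than the mean of all samples by about 3 SD, 99.7% confidence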;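 further: fluorescence intensity change per second fitted from 20 to 320 s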). The note with it: Recombinant KvBeta, NADPH fluorescence decrease slope, 10 min; at 10 µM; stronger effect = lower value.
The target of assay [7] is Muscarinic acetylcholine receptor M4 (Homo sapiens) (UniProt P08173). Briefly: compounds altering M4/GIRK thallium flux, either direction, primary screen, M4 allosteric agonist project, cell-based, HEK293 M4/GIRK, BTC-AM (AID 625;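 active means fluorescence slope after compound addition differing from the mean of all tested samples at 99.7% confidence, mostly higher but some lower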;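 further: thallium influx through GIRK channels coupled to M4 in HEK293 cells with BTC-AM dye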). The note with it: at 10 µM, actives lie on both sides. The essentials:
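Material: HEK293 cells with M4 receptor and GIRK channels; Times: cells overnight at 37 °C, BTC-AM loading 1 h, reads 2 min total; Technique: kinetic BTC-AM fluorescence sampled at 1 Hz, 10 s pre-addition baseline; Read-out basis: slope over 15–24 s of trace normalized to starting intensity; Controls: carbachol positive, DMSO negative.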

A short description of assay [8]: inhibitors of larval lipid processing in zebrafish, primary screen, whole organism, PED6 fluorescence, gall bladder and intestine (AID 686).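 Further: larvae 5 to 7 days old with five fish per well; signal comes from phospholipase A2 cleavage of quenched PED6 carried via bile.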 The note with it: Zebrafish larvae PED6 lipid processing, fluorescence scoring; screened at 20 µM (by protocol). Summed up:
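Incubation: overnight exposure of larvae to compound plus PED6 / Test system: live zebrafish larvae aged 5-7 days, whole organism / Amount: 5 larvae per well / Read-out basis: visual per-well fluorescence inhibition score / Signal: visual fluorescence microscopy scoring of gall bladder, gut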

Assay [9] can be described thus: inhibitors of Chlamydomonas gravitaxis, primary screen, whole organism, Chlamydomonas reinhardtii, WT vs cilia-less mutant, absorbance, 96-well (AID 463189;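 active means inhibition at or above 50% relative to wild type and mutant plate controls; inactive means inhibition below 50%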;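 further: 0% = wild type cc124 cells in DMSO and 100% = ciliumless bld1 mutant cells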). Particulars: OD600 absorbance, 2 days, at 10 µM, stronger effect = higher value.
The mark [10] stands for this setting: measured here: cell density z-score.
Setting [11] is: measured here: nuclear c-Myc green intensity z-score.
[12] abbreviates: measured here: nuclear pErk red intensity z-score, stronger effect = higher value.

Sequence of Muscarinic acetylcholine receptor M4 (Homo sapiens) (P08173 whole entry, looked up): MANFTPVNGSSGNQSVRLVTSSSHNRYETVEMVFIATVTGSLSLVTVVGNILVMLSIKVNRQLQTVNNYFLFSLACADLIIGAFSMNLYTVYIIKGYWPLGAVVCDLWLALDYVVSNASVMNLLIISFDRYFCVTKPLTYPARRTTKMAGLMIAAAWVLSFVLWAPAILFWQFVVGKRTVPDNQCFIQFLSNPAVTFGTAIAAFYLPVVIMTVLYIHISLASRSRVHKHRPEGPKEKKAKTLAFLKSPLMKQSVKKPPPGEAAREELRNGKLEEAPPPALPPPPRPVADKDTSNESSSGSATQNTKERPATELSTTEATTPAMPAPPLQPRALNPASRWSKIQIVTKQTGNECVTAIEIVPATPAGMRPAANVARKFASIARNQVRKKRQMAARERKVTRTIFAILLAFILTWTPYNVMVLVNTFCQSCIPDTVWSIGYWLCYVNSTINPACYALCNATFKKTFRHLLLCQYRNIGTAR
Sequence of Dual specificity protein phosphatase 6 (Homo sapiens) (Q16828 whole entry, looked up): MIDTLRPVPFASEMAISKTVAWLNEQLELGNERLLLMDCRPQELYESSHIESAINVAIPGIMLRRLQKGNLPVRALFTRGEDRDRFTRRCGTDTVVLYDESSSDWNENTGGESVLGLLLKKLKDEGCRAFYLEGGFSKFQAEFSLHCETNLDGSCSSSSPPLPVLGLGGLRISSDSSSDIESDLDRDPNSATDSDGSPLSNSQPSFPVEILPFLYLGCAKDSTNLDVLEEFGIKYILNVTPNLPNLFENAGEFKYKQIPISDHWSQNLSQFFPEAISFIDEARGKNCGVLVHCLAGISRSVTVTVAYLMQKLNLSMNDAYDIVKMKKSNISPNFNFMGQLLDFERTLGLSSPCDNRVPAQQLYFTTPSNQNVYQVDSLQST

For orientation: inhibition means the drop in the measured response relative to a control, in per cent. Take `Cc1ccc(-c2nnc(-c3ccccc3)o2)cc1Br`: the cell count in assay [1] was 570. In addition, the inhibition is -3.8% (inactive) in assay [1], 33% (inactive) in [2], 1.63% (inactive) in assay [4] and 2.02% (inactive) in [9]. In addition, the nuclei count in assay [2] amounted to 98.9%. The results for the z-score in [3] (setting [10]), in assay [3] (setting [11]) and in [3] (setting [12]) were -0.752, 0.492 and -1.02, respectively. Besides, the values for the fluorescence slope in assay [5] and in assay [7] were -0.564 (inactive) and 0.00616 (inactive), respectively. Moreover, the NADPH fluorescence slope in assay [6] is 6e-06 (inactive). The call in [8] was inactive.

For the molecule `CCN(CC)c1ccc(C2Nc3cccc4cccc(c34)N2)c(O)c1`, the cell count in assay [1] is 571. The inhibition in assay [1] is 2.2% (inactive); in [2] it was -102% (inactive); in assay [4], -0.584% (inactive); in assay [9] it was 40% (inactive). In assay [2], this molecule had a nuclei count of 134%. Moreover, the z-score is 0.205 in assay [3] (setting [10]), -0.845 in assay [3] (setting [11]) and -0.409 in assay [3] (setting [12]). Further, the fluorescence slope was -0.397 (inactive) in [5] and 0.00286 (inactive) in [7]. Also, the NADPH fluorescence slope in assay [6] is -7.3e-05 (inactive). For the same molecule, the outcome in assay [8] is “active; no signal in gallbladder and intestine”.

In the case of `CCc1nc(N2CCN(C(=O)c3ccccc3)CC2)c(C#N)c2c1COC(C)(C)C2`, the cell count in assay [1] was 548. Besides, the inhibition in [1] was 2% (inactive); in assay [2] it was -77.4% (inactive); in assay [4], 3.42% (inactive); in [9], 5.51% (inactive). This molecule displayed a nuclei count in assay [2] of 113%. The z-score in assay [3] (setting [10]) was -0.584; in assay [3] (setting [11]), 0.135; in [3] (setting [12]), 0.894. For the same molecule, the fluorescence slope was -0.474 (inactive) in assay [5] and 0.00455 (inactive) in [7]. For the same molecule, the NADPH fluorescence slope in assay [6] was 6.5e-05 (inactive). For the same molecule, in assay [8], the outcome was inactive.

For the molecule `O=C1CC(C(=O)O)c2ccccc2N1` (stereo unspecified), the cell count in assay [1] came to 589. For the same molecule, the inhibition in assay [1] was 5.9% (inactive); in [2], -180% (inactive); in [4] it was 15.4% (inactive); in assay [9] it was 6% (inactive). Also, in [2], the nuclei count is 135%. In addition, the values for the z-score in assay [3] (setting [10]), in assay [3] (setting [11]) and in assay [3] (setting [12]) were 0.749, 0.0521 and -0.602, respectively. Besides, the fluorescence slope in assay [5] was -0.465 (inactive); in assay [7], 0.00465 (inactive). Further, the NADPH fluorescence slope in assay [6] was -0.000133 (inactive). Besides, in assay [8], the molecule was called inactive.

Consider `C=CCc1cccc(CNc2nc3ccccc3n2C(C)C)c1O`, for which the cell count in assay [1] was 653. Further, the inhibition in assay [1] was 4.4% (inactive); in assay [2] it was 17.8% (inactive); in [4] it was -3.95% (inactive); in assay [9], 2.16% (inactive). The same molecule gave a nuclei count in [2] of 145%. For the same molecule, the results for the z-score in [3] (setting [10]), in [3] (setting [11]) and in assay [3] (setting [12]) were -1.18, 1.98 and 1.18, respectively. Besides, the fluorescence slope in assay [5] is -0.502 (inactive); in assay [7], 0.00595 (inactive). In assay [6], the NADPH fluorescence slope was -9.2e-05 (inactive). For the same molecule, the call in assay [8] was inactive.

Consider `COc1ccccc1C1/C(=C(/O)c2ccc(OC(C)C)cc2)C(=O)C(=O)N1c1cc(C)on1` (stereo unspecified), for which the cell count in [1] came out at 437. For the same molecule, the inhibition in assay [1] was -8.5% (inactive); in assay [2], -118% (inactive); in assay [4], 9.37% (inactive); in assay [9] it was -0.61% (inactive). In assay [2], this molecule showed a nuclei count of 148%. Moreover, the z-score in assay [3] (setting [10]) is 1.18; in assay [3] (setting [11]), -0.452; in assay [3] (setting [12]), -0.964. Besides, the fluorescence slope in assay [5] is -0.438 (inactive); in assay [7], 0.006 (inactive). The NADPH fluorescence slope in [6] was -0.000335 (active). Moreover, in [8], the outcome was inactive.

For `O=c1c(-c2ccc(Cl)cc2)[n+]([O-])c2ccccc2n1O`, the cell count in [1] turned out to be 517. Also, the inhibition in assay [1] was -16.1% (inactive); in [2], -12.5% (inactive); in assay [4], 15.9% (inactive); in [9], 33.5% (inactive). This molecule came in with a nuclei count in [2] of 170%. The z-score in assay [3] (setting [10]) stood at 0.0473; in assay [3] (setting [11]), 0.796; in assay [3] (setting [12]) it was 0.573. Further, the figures for the fluorescence slope in [5] and in [7] were -0.31 (inactive) and 0.0132 (active), respectively. Moreover, in assay [6], the NADPH fluorescence slope was -3.9e-05 (inactive). Further, the call in assay [8] was inactive.
